From ChEMBL document CHEMBL1138564, “Microwave-induced synthesis and anti-microbial activities of 7,10,11,12-tetrahydrobenzo[c]acridin-8(9H)-one derivatives” (2009)
Values after ≈ are worked out from the molar mass of the structure shown. Active and inactive are the calls of the source. The rule behind the calls is not given here.

What was measured:
Type in all cases: functional
[1] = test system: Rhodococcus corynebacterioides; experiment: Antimicrobial activity against Corynebacterium rubrum NCIM 2252 at 500 ug/disk after 24 hrs by disk diffusion method; settings: Rhodococcoides corynebacterioides
Method in brief: (§1)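 Disc diffusion on Mueller–Hinton agar. 100 µl of bacterial suspension at 10⁸ CFU/ml is spread on the plate. Discs carry test compounds at two loadings, dissolved in DMSO; DMSO alone serves as negative control. Ofloxacin disc is the positive reference. Plates are incubated at 37 °C for 24 h, and the inhibition zone diameter is measured.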

Aspergillus fumigatus [2] = experiment: Antimicrobial activity against Aspergillus fumigatus NCIM 902 at 1000 ug/disk after 72 hrs by disk diffusion method
Method in brief: (§2)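 Disc diffusion on Sabouraud's dextrose agar. 100 µl of fungal suspension at 10⁶ CFU/ml is spread on the plate. Discs carry test compounds at two loadings in DMSO; DMSO alone is the negative control. Clotrimazole disc is the positive reference. Plates are incubated at 27 °C for 72 h, and the zone of inhibition diameter is measured.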

Rhodotorula mucilaginosa [3] = experiment: Antimicrobial activity against Rhodotorula rubra NCIM 3174 at 500 ug/disk after 72 hrs by disk diffusion method; settings: NCIM 3174, 72 h, read-out: DIZ
Method in brief: (§3)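 Fungal disc diffusion. 100 µl of suspension at 10⁶ CFU/ml was spread on Sabouraud's dextrose agar. Discs carrying test compound in DMSO were applied, with a DMSO-only disc as negative control. Plates were incubated at 27 °C for 72 h, and the zone of inhibition diameter was measured.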

Bacillus subtilis [4] = experiment: Antimicrobial activity against Bacillus subtilis NCIM 2063 at 500 ug/disk after 24 hrs by disk diffusion method; method in brief: as §1
Bacillus subtilis [5] = experiment: Antimicrobial activity against Bacillus subtilis NCIM 2063 after 24 hrs by serial dilution method; settings: NCIM 2063, 24 h
Method in brief: (§4)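 Broth dilution MIC in nutrient broth, run only for organisms found sensitive in disc diffusion. Compounds are two-fold serially diluted in 1 ml sterile broth per tube, spanning 3.9 to 1000. Inoculated tubes are incubated at 37 °C for 24 h.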

Klebsiella aerogenes [6] = experiment: Antimicrobial activity against Klebsiella aerogenes NCIM 2239 at 1000 ug/disk after 24 hrs by disk diffusion method; settings: NCIM 2239, 24 h, read-out: DIZ; method in brief: as §1
Trichoderma viride [7] = experiment: Antimicrobial activity against Trichoderma viride NCIM 1195 at 500 ug/disk after 72 hrs by disk diffusion method; settings: NCIM 1195, 72 h, read-out: DIZ; method in brief: as §3
Rhodotorula mucilaginosa [8] = experiment: Antimicrobial activity against Rhodotorula rubra NCIM 3174 after 72 hrs by serial dilution method; settings: NCIM 3174, 72 h
Method in brief: (§5)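 MIC by broth dilution in Sabouraud's dextrose broth, run only on fungi found sensitive in the disc assay. Twofold serial dilutions were made in 1 ml broth per tube, covering 3.9 to 1000. Inoculated tubes were incubated at 27 °C for 72 h.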

Aliivibrio fischeri [9] = experiment: Antimicrobial activity against Vibrio fischeri NCIM 2154 after 24 hrs by serial dilution method; settings: NCIM 2154, 24 h
Pseudomonas aeruginosa = experiment: Antimicrobial activity against Pseudomonas aeruginosa NCIM 2200 at 500 ug/disk after 24 hrs by disk diffusion method
Method in brief: (§6)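 Disc diffusion. 100 µl of bacterial suspension at 10⁸ CFU/ml was spread on Mueller–Hinton agar. Discs loaded with test compound dissolved in DMSO were placed on the lawn, with a DMSO-only disc as negative control. Plates were incubated at 37 °C for 24 h, and the inhibition zone diameter was measured.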

Rhodotorula mucilaginosa [10] = experiment: Antimicrobial activity against Rhodotorula rubra NCIM 3174 at 1000 ug/disk after 72 hrs by disk diffusion method; settings: NCIM 3174, 72 h, read-out: DIZ; method in brief: as §3
Aspergillus fumigatus [11] = experiment: Antimicrobial activity against Aspergillus fumigatus NCIM 902 at 500 ug/disk after 72 hrs by disk diffusion method; method in brief: as §2
Aspergillus flavus [12] = experiment: Antimicrobial activity against Aspergillus flavus NCIM 902 at 1000 ug/disk after 72 hrs by disk diffusion method; settings: NCIM 902, 72 h, read-out: DIZ; method in brief: as §2
Bacillus subtilis [13] = experiment: Antimicrobial activity against Bacillus subtilis NCIM 2063 at 1000 ug/disk after 24 hrs by disk diffusion method; settings: NCIM 2063, 24 h, read-out: DIZ; method in brief: as §1
Penicillium chrysogenum [14] = experiment: Antimicrobial activity against Penicillium chrysogenum NCIM 707 at 500 ug/disk after 72 hrs by disk diffusion method; method in brief: as §2
Bacillus cereus = experiment: Antimicrobial activity against Bacillus cereus NCIM 2155 at 1000 ug/disk after 24 hrs by disk diffusion method; method in brief: as §1
[15] = test system: Rhodococcus corynebacterioides; experiment: Antimicrobial activity against Corynebacterium rubrum NCIM 2252 at 1000 ug/disk after 24 hrs by disk diffusion method; settings: Rhodococcoides corynebacterioides; method in brief: as §1
Salmonella typhimurium = experiment: Antimicrobial activity against Salmonella Typhimurium NCIM 2501 at 1000 ug/disk after 24 hrs by disk diffusion method; method in brief: as §6
Staphylococcus = experiment: Antimicrobial activity against Staphylococcus albus NCIM 2178 at 500 ug/disk after 24 hrs by disk diffusion method; method in brief: as §6
Aspergillus parasiticus [16] = experiment: Antimicrobial activity against Aspergillus parasiticus NCIM 904 after 72 hrs by serial dilution method; settings: NCIM 904, 72 h
Method in brief: (§7)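 MIC by broth dilution in Sabouraud's dextrose broth, only for fungi sensitive in disc diffusion. Two-fold serial dilutions of compounds are made in 1 ml broth per tube, range 3.9 to 1000. Inoculated tubes are incubated at 27 °C for 72 h.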

Proteus vulgaris [17] = experiment: Antimicrobial activity against Proteus vulgaris NCIM 2027 at 1000 ug/disk after 24 hrs by disk diffusion method; method in brief: as §1
Aliivibrio fischeri [18] = experiment: Antimicrobial activity against Vibrio fischeri NCIM 2154 at 500 ug/disk after 24 hrs by disk diffusion method; method in brief: as §6
Aspergillus parasiticus [19] = experiment: Antimicrobial activity against Aspergillus parasiticus NCIM 904 at 500 ug/disk after 72 hrs by disk diffusion method; settings: NCIM 904, 72 h, read-out: DIZ; method in brief: as §2
Escherichia coli [20] = experiment: Antimicrobial activity against Escherichia coli NCIM 2065 after 24 hrs by serial dilution method; settings: NCIM 2065, 24 h; method in brief: as §4
Trichoderma viride [21] = experiment: Antimicrobial activity against Trichoderma viride NCIM 1195 after 72 hrs by serial dilution method; settings: NCIM 1195, 72 h; method in brief: as §5
Trichoderma viride [22] = experiment: Antimicrobial activity against Trichoderma viride NCIM 1195 at 1000 ug/disk after 72 hrs by disk diffusion method; settings: NCIM 1195, 72 h, read-out: DIZ; method in brief: as §3
Proteus vulgaris [23] = experiment: Antimicrobial activity against Proteus vulgaris NCIM 2027 at 500 ug/disk after 24 hrs by disk diffusion method; method in brief: as §1
Aspergillus flavus [24] = experiment: Antimicrobial activity against Aspergillus flavus NCIM 902 after 72 hrs by serial dilution method; settings: NCIM 535, 72 h, in the assay text read “NCIM 535” for “NCIM 902”; method in brief: as §7
Klebsiella aerogenes [25] = experiment: Antimicrobial activity against Klebsiella aerogenes NCIM 2239 at 500 ug/disk after 24 hrs by disk diffusion method; method in brief: as §1
Penicillium chrysogenum [26] = experiment: Antimicrobial activity against Penicillium chrysogenum NCIM 707 at 1000 ug/disk after 72 hrs by disk diffusion method; method in brief: as §2
Escherichia coli [27] = experiment: Antimicrobial activity against Escherichia coli NCIM 2065 at 1000 ug/disk after 24 hrs by disk diffusion method; settings: NCIM 2065, 24 h, read-out: DIZ; method in brief: as §1
Escherichia coli [28] = experiment: Antimicrobial activity against Escherichia coli NCIM 2065 at 500 ug/disk after 24 hrs by disk diffusion method; method in brief: as §1

MIC (Bacillus subtilis [5]) [µg/mL]	MIC (Rhodotorula mucilaginosa [8]) [µg/mL]	MIC (Aspergillus parasiticus [16]) [µg/mL]	MIC (Escherichia coli [20]) [µg/mL]	MIC (Trichoderma viride [21]) [µg/mL]	MIC (Aspergillus flavus [24]) [µg/mL]	Compound	zone of inhibition at 500 µg/disc (Rhodotorula mucilaginosa [3]) [mm]	zone of inhibition at 1000 µg/disc (Klebsiella aerogenes [6]) [mm]	zone of inhibition at 500 µg/disc (Trichoderma viride [7]) [mm]	MIC (Aliivibrio fischeri [9]) [µg/mL]	diameter of the inhibition zone (DIZ) (Pseudomonas aeruginosa)	zone of inhibition at 1000 µg/disc (Rhodotorula mucilaginosa [10]) [mm]	zone of inhibition at 1000 µg/disc (Aspergillus flavus [12]) [mm]	zone of inhibition at 1000 µg/disc (Bacillus subtilis [13]) [mm]	diameter of the inhibition zone (DIZ) (Penicillium chrysogenum [14])	diameter of the inhibition zone (DIZ) (Staphylococcus)	diameter of the inhibition zone (DIZ) (Proteus vulgaris [17])	zone of inhibition at 500 µg/disc (Aspergillus parasiticus [19]) [mm]	zone of inhibition at 1000 µg/disc (Trichoderma viride [22]) [mm]	diameter of the inhibition zone (DIZ) (Proteus vulgaris [23])	also measured
31.2 (≈ 86.7 µM)	62.5 (≈ 174 µM)	15.6 (≈ 43.4 µM)	62.5 (≈ 174 µM)	125 (≈ 347 µM)	62.5 (≈ 174 µM)	O=C1CCCC2=C1C(c1cccc(Cl)c1)c1ccc3ccccc3c1N2 (centres undefined)	8	9	8	62.5 (≈ 174 µM)	inactive	10	11	11	inactive	inactive	inactive	12	10	inactive	zone of inhibition at 500 µg/disc ([1]; NCIM 2252, 24 h, read-out: DIZ): 7 mm; zone of inhibition at 1000 µg/disc (Aspergillus fumigatus [2]; NCIM 902, 72 h, read-out: DIZ): 12 mm; zone of inhibition at 500 µg/disc (Bacillus subtilis [4]; NCIM 2063, 24 h, read-out: DIZ): 8 mm; zone of inhibition at 500 µg/disc (Aspergillus fumigatus [11]; NCIM 902, 72 h, read-out: DIZ): 8 mm; diameter of the inhibition zone (DIZ) (Bacillus cereus): inactive; zone of inhibition at 1000 µg/disc ([15]; NCIM 2252, 24 h, read-out: DIZ): 9 mm; diameter of the inhibition zone (DIZ) (Salmonella typhimurium; Salmonella enterica subsp. enterica serovar Typhimurium): inactive; zone of inhibition at 500 µg/disc (Aliivibrio fischeri [18]; NCIM 2154, 24 h, read-out: DIZ): 9 mm; diameter of the inhibition zone (DIZ) (Klebsiella aerogenes [25]): inactive; diameter of the inhibition zone (DIZ) (Penicillium chrysogenum [26]): inactive; zone of inhibition at 1000 µg/disc (Escherichia coli [27]): 9 mm; zone of inhibition at 500 µg/disc (Escherichia coli [28]; NCIM 2065, 24 h, read-out: DIZ): 7 mm
62.5 (≈ 169 µM)	7.8 (≈ 21.1 µM)	3.9 (≈ 10.6 µM)	125 (≈ 338 µM)	31.2 (≈ 84.4 µM)	62.5 (≈ 169 µM)	CC1(C)CC(=O)C2=C(C1)Nc1c(ccc3ccccc13)C2c1ccccc1O (centres undefined)	10	10	10	125 (≈ 338 µM)	inactive	14	10	9	inactive	inactive	inactive	10	12	inactive	diameter of the inhibition zone (DIZ) [1]: inactive; diameter of the inhibition zone (DIZ) (Aspergillus fumigatus [2]): inactive; diameter of the inhibition zone (DIZ) (Bacillus subtilis [4]): inactive; diameter of the inhibition zone (DIZ) (Aspergillus fumigatus [11]): inactive; zone of inhibition at 1000 µg/disc (Bacillus cereus; NCIM 2155, 24 h, read-out: DIZ): 10 mm; diameter of the inhibition zone (DIZ) [15]: inactive; zone of inhibition at 1000 µg/disc (Salmonella typhimurium; Salmonella enterica, NCIM 2501, 24 h, read-out: DIZ): 11 mm; diameter of the inhibition zone (DIZ) (Aliivibrio fischeri [18]): inactive; zone of inhibition at 500 µg/disc (Klebsiella aerogenes [25]; NCIM 2239, 24 h, read-out: DIZ): 7 mm; diameter of the inhibition zone (DIZ) (Penicillium chrysogenum [26]): inactive; zone of inhibition at 1000 µg/disc (Escherichia coli [27]): 8 mm; diameter of the inhibition zone (DIZ) (Escherichia coli [28]): inactive
